# Activity calls are given as the source filed them. The rule behind the calls is not given here.
# What was measured:
# [1] = biological target: T1, 17-beta-hydroxysteroid dehydrogenase type 1 (Homo sapiens, UniProt P14061)
# T1 sequence (P14061 whole entry): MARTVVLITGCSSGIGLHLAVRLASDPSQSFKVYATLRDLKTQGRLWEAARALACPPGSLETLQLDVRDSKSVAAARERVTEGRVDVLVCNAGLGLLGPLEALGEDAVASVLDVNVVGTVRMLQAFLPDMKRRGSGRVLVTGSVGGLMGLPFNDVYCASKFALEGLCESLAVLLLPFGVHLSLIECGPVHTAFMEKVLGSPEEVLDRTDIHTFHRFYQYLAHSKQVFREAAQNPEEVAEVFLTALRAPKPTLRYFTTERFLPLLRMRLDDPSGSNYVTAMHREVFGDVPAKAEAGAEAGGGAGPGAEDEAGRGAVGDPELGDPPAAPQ
# [2] = biological target: T2, 17-beta-hydroxysteroid dehydrogenase type 2 (Homo sapiens, UniProt P37059); assay: Inhibition of human placental 17betaHSD2 by radiodetection assay
# T2 sequence (P37059 whole entry): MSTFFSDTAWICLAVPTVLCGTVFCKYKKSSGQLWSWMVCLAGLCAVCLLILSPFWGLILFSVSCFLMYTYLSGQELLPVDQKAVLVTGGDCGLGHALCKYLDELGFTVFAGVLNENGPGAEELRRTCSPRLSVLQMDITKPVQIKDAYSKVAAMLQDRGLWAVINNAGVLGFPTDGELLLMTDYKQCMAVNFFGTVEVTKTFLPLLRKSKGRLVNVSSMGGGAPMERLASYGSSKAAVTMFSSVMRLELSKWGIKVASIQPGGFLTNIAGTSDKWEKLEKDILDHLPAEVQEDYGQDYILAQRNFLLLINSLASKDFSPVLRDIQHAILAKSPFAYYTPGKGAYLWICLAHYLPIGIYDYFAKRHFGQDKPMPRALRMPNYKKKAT
# Outline: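 Microsomal fraction from fresh human placenta (pellet after homogenisation and centrifugation). Incubated 20 min at 37 °C with NAD+ 1500 μM and unlabeled E2 plus [2,4,6,7-3H]E2 (500 nM final) in phosphate buffer 50 mM with 20% glycerol and 1 mM EDTA, 1% DMSO. Stopped with HgCl2 and ether-extracted. Substrate and product separated by HPLC with radiodetection. Mean of three determinations.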
# Cytochrome P450 3A4 = Cytochrome P450 3A4 (Homo sapiens, UniProt P08684); assay: Inhibition of human hepatic CYP3A4; assay type: ADME
# Chain of Cytochrome P450 3A4 (P08684 whole entry): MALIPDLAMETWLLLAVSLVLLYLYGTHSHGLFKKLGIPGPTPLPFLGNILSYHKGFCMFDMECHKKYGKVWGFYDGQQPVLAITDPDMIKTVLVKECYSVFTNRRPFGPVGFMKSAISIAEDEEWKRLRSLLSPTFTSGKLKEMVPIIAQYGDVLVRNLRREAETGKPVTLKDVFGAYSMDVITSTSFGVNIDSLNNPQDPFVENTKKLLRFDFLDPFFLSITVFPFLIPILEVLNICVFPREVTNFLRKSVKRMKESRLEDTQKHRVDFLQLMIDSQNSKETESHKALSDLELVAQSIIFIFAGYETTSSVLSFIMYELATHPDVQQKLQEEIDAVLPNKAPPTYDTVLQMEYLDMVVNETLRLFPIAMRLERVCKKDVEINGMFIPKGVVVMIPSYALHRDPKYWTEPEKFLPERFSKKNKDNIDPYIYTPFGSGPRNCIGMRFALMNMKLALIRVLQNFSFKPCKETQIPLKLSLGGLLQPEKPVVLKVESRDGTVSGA
# Outline: (§1)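 Tested with commercial P450 inhibition kits, used following the manufacturer's instructions. Values reported as IC50.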
# Cytochrome P450 2D6 = Cytochrome P450 2D6 (Homo sapiens, UniProt P10635); assay: Inhibition of human hepatic CYP2D6; assay type: ADME
# Chain of Cytochrome P450 2D6 (P10635 whole entry): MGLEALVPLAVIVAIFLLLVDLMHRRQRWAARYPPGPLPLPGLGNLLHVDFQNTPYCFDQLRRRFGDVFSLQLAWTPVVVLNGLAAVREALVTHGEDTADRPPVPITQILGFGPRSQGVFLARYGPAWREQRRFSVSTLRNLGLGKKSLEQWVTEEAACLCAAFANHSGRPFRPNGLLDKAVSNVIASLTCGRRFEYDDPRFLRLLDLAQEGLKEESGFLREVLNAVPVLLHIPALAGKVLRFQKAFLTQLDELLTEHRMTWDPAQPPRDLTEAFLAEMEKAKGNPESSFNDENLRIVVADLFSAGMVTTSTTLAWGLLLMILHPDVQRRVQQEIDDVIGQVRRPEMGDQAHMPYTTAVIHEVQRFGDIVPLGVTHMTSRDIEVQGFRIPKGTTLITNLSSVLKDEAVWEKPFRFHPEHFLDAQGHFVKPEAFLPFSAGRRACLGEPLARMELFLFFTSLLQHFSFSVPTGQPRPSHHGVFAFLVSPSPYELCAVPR
# Outline: as §1
# Cytochrome P450 2C19 = Cytochrome P450 2C19 (Homo sapiens, UniProt P33261); assay: Inhibition of human hepatic CYP2C19; assay type: ADME
# Chain of Cytochrome P450 2C19 (P33261 whole entry): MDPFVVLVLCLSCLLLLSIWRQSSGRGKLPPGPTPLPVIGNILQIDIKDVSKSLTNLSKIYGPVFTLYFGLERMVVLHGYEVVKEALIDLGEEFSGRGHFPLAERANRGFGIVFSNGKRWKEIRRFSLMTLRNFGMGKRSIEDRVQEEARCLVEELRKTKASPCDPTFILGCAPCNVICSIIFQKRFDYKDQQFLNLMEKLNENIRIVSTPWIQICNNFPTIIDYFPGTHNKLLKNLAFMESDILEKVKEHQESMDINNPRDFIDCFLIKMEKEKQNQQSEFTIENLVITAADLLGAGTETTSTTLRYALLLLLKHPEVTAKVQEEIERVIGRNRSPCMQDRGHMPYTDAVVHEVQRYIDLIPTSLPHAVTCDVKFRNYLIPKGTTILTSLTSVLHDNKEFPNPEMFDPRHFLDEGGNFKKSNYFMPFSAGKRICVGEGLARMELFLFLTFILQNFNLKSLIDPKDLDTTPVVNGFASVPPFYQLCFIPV
# Outline: as §1
# [3] = Cmax in Wistar rat at 10 mg/kg, po; assay type: ADME, organism-based; parameters: dose 10 mg/kg, route oral; details: in vivo
# Outline: (§2)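 Male Wistar rats (300-330 g), jugular-vein cannulated under ketamine/xylazine anaesthesia, sampled while freely moving. Oral cassette dosing by feeding needle to four rats at 10 mg/kg in labrasol/water (1:1), 5 mL/kg. Blood taken at 0, 1, 2, 3, 4, 6, 8, 10 and 24 h postdose; plasma frozen at -20 °C and quantified by HPLC-MS/MS.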
# [4] = Tmax in Wistar rat at 10 mg/kg, po; assay type: ADME, organism-based; parameters: dose 10 mg/kg, route oral; details: in vivo
# Outline: as §2
# [5] = Terminal half life in Wistar rat at 10 mg/kg, po; assay type: ADME, organism-based; parameters: dose 10 mg/kg, route oral; details: in vivo, read-out: beta t1/2 (converted)
# Outline: as §2
# Rattus norvegicus = assay: AUC (0 to infinity) in Wistar rat at 10 mg/kg, po; assay type: ADME, organism-based, Plasma; parameters: time infinity, dose 10 mg/kg, route oral; details: in vivo
# Outline: as §2
# T47D = assay: […] in human T47D cells assessed as inhibition of E2 formation in presence of E1
# [6] = biological target: T3, Estrogen receptor (Homo sapiens) (UniProt P03372); assay: Agonist activity at ER in human T47D cells assessed as stimulation of cell proliferation; assay type: functional, cell-based
# T3 sequence (whole entry): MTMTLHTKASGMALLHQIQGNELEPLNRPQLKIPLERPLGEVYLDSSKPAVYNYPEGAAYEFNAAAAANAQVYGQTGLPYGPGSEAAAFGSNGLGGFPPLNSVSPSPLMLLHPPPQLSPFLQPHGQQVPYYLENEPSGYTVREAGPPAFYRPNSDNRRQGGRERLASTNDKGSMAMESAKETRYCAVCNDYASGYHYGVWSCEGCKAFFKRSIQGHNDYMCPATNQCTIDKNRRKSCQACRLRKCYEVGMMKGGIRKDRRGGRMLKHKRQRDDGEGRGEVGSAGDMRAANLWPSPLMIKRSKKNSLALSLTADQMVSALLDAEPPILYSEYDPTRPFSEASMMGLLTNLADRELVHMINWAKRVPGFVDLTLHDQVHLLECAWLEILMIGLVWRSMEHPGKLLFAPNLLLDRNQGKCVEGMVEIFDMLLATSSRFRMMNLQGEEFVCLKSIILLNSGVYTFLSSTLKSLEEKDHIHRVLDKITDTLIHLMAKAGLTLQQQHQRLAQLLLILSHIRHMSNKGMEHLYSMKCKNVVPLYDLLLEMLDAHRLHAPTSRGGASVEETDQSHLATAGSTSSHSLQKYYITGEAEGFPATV
# Outline: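 T-47D cells grown 48 h in phenol red-free RPMI 1640 with 5% DCC-FCS, insulin and supplements, then exposed to test compound at 100 nM final (1% ethanol) for 8 days. Medium and additive renewed every 2-3 days. E2 0.1 nM served as positive control, ethanol as negative. Viability read by MTT at 590 nm. Stimulation was expressed relative to E2-induced proliferation, mean of ≥3 independent experiments.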
Compound,IC50 [1] [nM],IC50 [2] [nM],further results
CS(=O)(=O)Nc1cccc(-c2ccc(-c3cccc(O)c3)s2)c1,,1570,
Cc1cc(-c2cnc(-c3cccc(O)c3)s2)ccc1O,143,,
Oc1cccc(-c2ccc(-c3ccc(O)c(F)c3)cc2)c1,123,872,
Oc1cccc(-c2ccc(-c3ccc(F)c(O)c3)cc2)c1,51,253,
Oc1cc(F)cc(-c2ccc(-c3ccc(O)c(F)c3)s2)c1,29,227,
Cc1cc(-c2csc(-c3cccc(O)c3)c2)ccc1O,64,,IC50 (Cytochrome P450 3A4): > 1500 nM; IC50 (Cytochrome P450 2D6): > 1500 nM; IC50 (Cytochrome P450 2C19): 1500 nM; IC50 (T47D): 362 nM
Oc1ccc(-c2cc(-c3cccc(O)c3)c(-c3cccc(O)c3)s2)cc1,> 1000,,
Cc1cc(-c2cccc(O)c2)sc1-c1cccc(O)c1,567,856,
Oc1cccc(-c2cc(-c3ccccc3)c(-c3cccc(O)c3)s2)c1,493,,
Oc1cccc(-c2ccc(-c3cc(F)c(O)c(F)c3)s2)c1,56,312,
CS(=O)(=O)NCc1cccc(-c2ccc(-c3cccc(O)c3)s2)c1,> 1000,,
O=C(/C=C/c1cc(-c2ccc(-c3cccc(O)c3)s2)ccc1O)Nc1ccccc1,427,468,
Cc1ccc(S(=O)(=O)NCc2cccc(-c3ccc(-c4cccc(O)c4)s3)c2)cc1,350,276,
Oc1cccc(-c2cc(-c3cccc(O)c3)c(-c3cccc(O)c3)s2)c1,119,188,
Oc1cccc(-c2cc(-c3ccc(O)c(F)c3)cs2)c1,64,510,
O=C(CCc1cc(-c2ccc(-c3cccc(O)c3)s2)ccc1O)Nc1ccccc1,620,982,

# Continued, in another order:
IC50 [1] [nM],IC50 [2] [nM],Compound,further results
38,97,Oc1cccc(-c2ccc(-c3ccc(O)c(C(F)(F)F)c3)s2)c1,
8,,Oc1cccc(-c2ccc(-c3ccc(O)c(F)c3)s2)c1,IC50 (Cytochrome P450 3A4): 820 nM; IC50 (Cytochrome P450 2D6): > 1500 nM; IC50 (Cytochrome P450 2C19): 1500 nM; Cmax [3]: 1390 ng/mL; Tmax [4]: 8 h; half-life [5]: 2.7 h; AUC (Rattus norvegicus): 19407 ng/mL; IC50 (T47D): 282 nM
629,2580,Cc1cc(O)cc(-c2ccc(-c3ccc(O)cc3)s2)c1,
> 5000,,Cc1ccc(-c2ccc(-c3ccc(O)cc3)s2)cc1O,
,3650,Oc1cccc(-c2ccc(-c3ccc(F)cc3)s2)c1,
780,2640,Oc1cccc(-c2ccc(-c3ccc(F)c(F)c3)s2)c1,
> 1000,,N#Cc1ccc(-c2ccc(-c3cccc(O)c3)s2)cc1,
402,,Oc1cccc(-c2ccc(-c3ccc(O)c(O)c3)s2)c1,
171,1250,Cc1cc(-c2ccc(-c3cccc(O)c3)cc2)ccc1O,
> 5000,,Oc1ccc(-c2ccc(-c3ccc(O)c(O)c3)s2)cc1,
113,183,Oc1ccc(-c2ccc(-c3ccc(F)c(O)c3)s2)cc1,
42,463,Oc1ccc(-c2ccc(-c3cc(O)cc(F)c3)s2)cc1,
> 5000,,Oc1cccc(-c2ccc(-c3ccc(O)c(-c4ccccc4)c3)s2)c1,
17,218,Oc1cc(-c2ccc(-c3ccc(O)c(F)c3)s2)ccc1F,
130,502,CCOC(=O)/C=C/c1cc(-c2ccc(-c3cccc(O)c3)s2)ccc1O,
,1820,Oc1cccc(-c2ccc(-c3cccc(F)c3)s2)c1,
> 5000,,Oc1cccc(-c2ccc(-c3ccc(S)cc3)s2)c1,
> 5000,,Nc1ccc(-c2ccc(-c3cccc(O)c3)s2)cc1,
46,,Cc1cc(-c2ccc(-c3cccc(O)c3)s2)ccc1O,Activity [6]: inactive; IC50 (Cytochrome P450 3A4): 500 nM; IC50 (Cytochrome P450 2D6): > 1500 nM; IC50 (Cytochrome P450 2C19): 940 nM; Cmax [3]: 905 ng/mL; Tmax [4]: 4 h; half-life [5]: 3.8 h; AUC (Rattus norvegicus): 12275 ng/mL; IC50 (T47D): 426 nM
